What was measured:
[1] = test system: Bone; test: Biodistribution in ICR mouse bone at 370 kBq, iv after 2 mins by gamma-counting analysis; assay type: ADME, organism-based, Bone element; conditions: in vivo
Outline: (§1)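 Male ICR mice (n = 5 per group) got 370 kBq tracer in 0.1 mL saline by iv injection. They were decapitated at 2, 30, 60 or 120 min, and organs were weighed and γ-counted. %ID/g was found against diluted aliquots of the injected dose, decay-corrected, and given as mean ± SD.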

[2] = test system: Brain; test: Biodistribution in ICR mouse brain at 370 kBq, iv after 60 mins by gamma-counting analysis in presence of haloperidol relative to control; assay type: ADME, organism-based; conditions: in vivo, 1 h
Outline: (§2)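 Male ICR mice (n = 5) got saline or haloperidol (0.1 mL, 1.0 mg/kg) via tail vein 5 min before 370 kBq tracer iv. Tissues were taken 60 min later and γ-counted as %ID/g (intestine as %ID/organ). Control and blocked groups were compared by two-tailed independent Student's t test, p ≤ 0.05.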

[3] = test system: Stomach; test: Biodistribution in ICR mouse stomach assessed per organ at 370 kBq, iv after 120 mins by gamma-counting analysis; assay type: ADME, organism-based; conditions: in vivo, 2 h
Outline: (§3)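 Male ICR mice, n = 5 per time point, given the radiotracer in saline (370 kBq, 0.1 mL) by intravenous injection. Killed by decapitation at 2, 30, 60 or 120 min. Organs were excised, weighed and gamma-counted with decay correction. Uptake is expressed as % injected dose per gram of wet tissue against diluted standards of the injected material; stomach and intestine are expressed as % injected dose per organ. Mean ± SD.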

[4] = test system: Brain; test: Biodistribution in ICR mouse brain at 370 kBq, iv after 120 mins by gamma-counting analysis; assay type: ADME, organism-based; conditions: in vivo, 2 h; outline: as §1
[5] = Ratio of drug uptake from ICR mouse brain to blood after 30 mins; assay type: ADME, tissue-based; conditions: brain and blood
[6] = test system: Heart; test: Biodistribution in ICR mouse heart at 370 kBq, iv after 2 mins by gamma-counting analysis; assay type: ADME, organism-based; conditions: in vivo; outline: as §1
[7] = test system: Muscle tissue; test: Biodistribution in ICR mouse muscle at 370 kBq, iv after 60 mins by gamma-counting analysis in presence of haloperidol relative to control; assay type: ADME, organism-based; conditions: in vivo, 1 h
Outline: (§4)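 Male ICR mice, n = 5 per group, received saline (0.1 mL) or haloperidol (0.1 mL, 1.0 mg/kg) via tail vein 5 min before the radiotracer (370 kBq, 0.1 mL, iv). Killed by decapitation at 60 min. Tissues were excised, weighed and gamma-counted. Values are % ID/g (stomach as % ID/organ) and percent change versus saline controls, compared by two-tailed independent Student's t test, p ≤ 0.05.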

[8] = test system: Lung; test: Biodistribution in ICR mouse lung at 370 kBq, iv after 60 mins by gamma-counting analysis; assay type: ADME, organism-based; conditions: in vivo, 1 h; outline: as §3
[9] = test system: Kidney; test: Biodistribution in ICR mouse kidney at 370 kBq, iv after 2 mins by gamma-counting analysis; assay type: ADME, organism-based; conditions: in vivo; outline: as §1
[10] = test system: Lung; test: Biodistribution in ICR mouse lung at 370 kBq, iv after 60 mins by gamma-counting analysis in presence of haloperidol relative to control; assay type: ADME, organism-based; conditions: in vivo, 1 h; outline: as §4
[11] = test system: Blood; test: Biodistribution in ICR mouse blood at 370 kBq, iv after 2 mins by gamma-counting analysis; assay type: ADME, organism-based; conditions: in vivo; outline: as §1
[12] = test system: Lung; test: Biodistribution in ICR mouse lung at 370 kBq, iv after 30 mins by gamma-counting analysis; assay type: ADME, organism-based; conditions: in vivo, 0.5 h; outline: as §1
[13] = test system: Intestine; test: Biodistribution in ICR mouse intestine assessed per organ at 370 kBq, iv after 60 mins by gamma-counting analysis in presence of haloperidol relative to control; assay type: ADME, organism-based; conditions: in vivo, 1 h; outline: as §2
[14] = test system: Liver; test: Biodistribution in ICR mouse liver at 370 kBq, iv after 120 mins by gamma-counting analysis; assay type: ADME, organism-based; conditions: in vivo, 2 h; outline: as §1
[15] = test system: Heart; test: Biodistribution in ICR mouse heart at 370 kBq, iv after 60 mins by gamma-counting analysis in presence of haloperidol relative to control; assay type: ADME, organism-based; conditions: in vivo, 1 h; outline: as §2
[16] = test system: Stomach; test: Biodistribution in ICR mouse stomach assessed per organ at 370 kBq, iv after 60 mins by gamma-counting analysis in presence of haloperidol relative to control; assay type: ADME, organism-based; conditions: in vivo, 1 h; outline: as §4
[17] = Ratio of drug uptake from ICR mouse brain to blood after 60 mins; assay type: ADME, tissue-based; conditions: brain and blood
[18] = test system: Lung; test: Biodistribution in ICR mouse lung at 370 kBq, iv after 2 mins by gamma-counting analysis; assay type: ADME, organism-based; conditions: in vivo; outline: as §1
[19] = test system: Liver; test: Biodistribution in ICR mouse liver at 370 kBq, iv after 60 mins by gamma-counting analysis; assay type: ADME, organism-based; conditions: in vivo, 1 h; outline: as §1
[20] = test system: Intestine; test: Biodistribution in ICR mouse intestine assessed per organ at 370 kBq, iv after 120 mins by gamma-counting analysis; assay type: ADME, organism-based; conditions: in vivo, 2 h
Outline: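 Male ICR mice (n = 5) got 370 kBq iv in 0.1 mL saline and were decapitated at 2, 30, 60 or 120 min. Whole intestine was γ-counted and expressed as percent injected dose per organ, decay-corrected, mean ± SD.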

[21] = test system: Blood; test: Biodistribution in ICR mouse blood at 370 kBq, iv after 30 mins by gamma-counting analysis; assay type: ADME, organism-based; conditions: in vivo, 0.5 h; outline: as §1
[22] = test system: Spleen; test: Biodistribution in ICR mouse spleen at 370 kBq, iv after 120 mins by gamma-counting analysis; assay type: ADME, organism-based; conditions: in vivo, 2 h; outline: as §3
[23] = test system: Stomach; test: Biodistribution in ICR mouse stomach assessed per organ at 370 kBq, iv after 60 mins by gamma-counting analysis; assay type: ADME, organism-based; conditions: in vivo, 1 h; outline: as §3
[24] = test system: Kidney; test: Biodistribution in ICR mouse kidney at 370 kBq, iv after 30 mins by gamma-counting analysis; assay type: ADME, organism-based; conditions: in vivo, 0.5 h; outline: as §1
[25] = test system: Bone; test: Biodistribution in ICR mouse bone at 370 kBq, iv after 60 mins by gamma-counting analysis in presence of haloperidol relative to control; assay type: ADME, organism-based, Bone element; conditions: in vivo, 1 h; outline: as §2
[26] = test system: Spleen; test: Biodistribution in ICR mouse spleen at 370 kBq, iv after 30 mins by gamma-counting analysis; assay type: ADME, organism-based; conditions: in vivo, 0.5 h; outline: as §3
[27] = test system: Liver; test: Biodistribution in ICR mouse liver at 370 kBq, iv after 60 mins by gamma-counting analysis in presence of haloperidol relative to control; assay type: ADME, organism-based; conditions: in vivo, 1 h; outline: as §2
[28] = test system: Heart; test: Biodistribution in ICR mouse heart at 370 kBq, iv after 120 mins by gamma-counting analysis; assay type: ADME, organism-based; conditions: in vivo, 2 h; outline: as §1
[29] = test system: Kidney; test: Biodistribution in ICR mouse kidney at 370 kBq, iv after 120 mins by gamma-counting analysis; assay type: ADME, organism-based; conditions: in vivo, 2 h; outline: as §1
[30] = test system: Lung; test: Biodistribution in ICR mouse lung at 370 kBq, iv after 120 mins by gamma-counting analysis; assay type: ADME, organism-based; conditions: in vivo, 2 h; outline: as §1
[31] = test system: Blood; test: Biodistribution in ICR mouse blood at 370 kBq, iv after 60 mins by gamma-counting analysis; assay type: ADME, organism-based; conditions: in vivo, 1 h; outline: as §1
[32] = test system: Spleen; test: Biodistribution in ICR mouse spleen at 370 kBq, iv after 60 mins by gamma-counting analysis in presence of haloperidol relative to control; assay type: ADME, organism-based; conditions: in vivo, 1 h; outline: as §4
[33] = Ratio of drug uptake from ICR mouse brain to blood after 120 mins; assay type: ADME, tissue-based; conditions: brain and blood
[34] = test system: Liver; test: Biodistribution in ICR mouse liver at 370 kBq, iv after 2 mins by gamma-counting analysis; assay type: ADME, organism-based; conditions: in vivo; outline: as §1
[35] = test system: Blood; test: Biodistribution in ICR mouse blood at 370 kBq, iv after 60 mins by gamma-counting analysis in presence of haloperidol relative to control; assay type: ADME, organism-based; conditions: in vivo, 1 h; outline: as §2
[36] = test system: Bone; test: Biodistribution in ICR mouse bone at 370 kBq, iv after 120 mins by gamma-counting analysis; assay type: ADME, organism-based, Bone element; conditions: in vivo, 2 h; outline: as §1
[37] = Ratio of drug uptake from ICR mouse brain to blood after 2 mins; assay type: ADME, tissue-based; conditions: brain and blood
[38] = test system: Heart; test: Biodistribution in ICR mouse heart at 370 kBq, iv after 60 mins by gamma-counting analysis; assay type: ADME, organism-based; conditions: in vivo, 1 h; outline: as §1
[39] = test system: Brain; test: Biodistribution in ICR mouse brain at 370 kBq, iv after 2 mins by gamma-counting analysis; assay type: ADME, organism-based; conditions: in vivo; outline: as §1

| SMILES | Drug uptake [1] [% ID/g] | Drug uptake [2] [%] | Drug uptake [3] [%ID] | Drug uptake [4] [% ID/g] | Kp at 0.5 h [5] | Drug uptake [6] [% ID/g] | Drug uptake [7] [%] | Drug uptake [8] [% ID/g] | Drug uptake [9] [% ID/g] | Drug uptake [10] [%] | Drug uptake [11] [% ID/g] | Drug uptake [12] [% ID/g] | Drug uptake [13] [%] | Drug uptake [14] [% ID/g] | Drug uptake [15] [%] | Drug uptake [16] [%] | Kp at 1 h [17] | Drug uptake [18] [% ID/g] | Drug uptake [19] [% ID/g] | Drug uptake [20] [%ID] | also measured |
| --- | --- | --- | --- | --- | --- | --- | --- | --- | --- | --- | --- | --- | --- | --- | --- | --- | --- | --- | --- | --- | --- |
| [18F]CCOCCOCCOc1ccc(CN2CCC3(CC2)OCc2ccccc23)cc1 | 3.38 | -16 | 2.03 | 3.91 | 1.8 | 7.69 | 17 | 3.73 | 16.45 | 6 | 1.97 | 4.46 | 30 | 4.14 | 17 | 28 | 1.4 | 20.68 | 6.32 | 4.04 | Drug uptake [21]: 2.96 % ID/g; Drug uptake [22]: 3.91 % ID/g; Drug uptake [23]: 1.45 %ID; Drug uptake [24]: 5.09 % ID/g; Drug uptake [25]: -26%; Drug uptake [26]: 7.64 % ID/g; Drug uptake [27]: -36%; Drug uptake [28]: 3.25 % ID/g; Drug uptake [29]: 3.96 % ID/g; Drug uptake [30]: 3.16 % ID/g; Drug uptake [31]: 3.35 % ID/g; Drug uptake [32]: -32%; Kp at 2 h [33]: 1.1; Drug uptake [34]: 5.83 % ID/g; Drug uptake [35]: 17%; Drug uptake [36]: 5.28 % ID/g; Kp at 2 min [37]: 2.9; Drug uptake [38]: 3.43 % ID/g; Drug uptake [39]: 5.79 % ID/g |
| [18F]CCOc1ccc(CN2CCC3(CC2)OCc2ccccc23)cc1 | 2.74 | -58 | 0.89 | 8.99 | 12.9 | 21.71 | -20 | 25.21 | 18.76 | -76 | 1.71 | 25.89 | -7 | 13.6 | -61 | 208 | 11.4 | 47.91 | 13.87 | 7.17 | Drug uptake [21]: 0.72 % ID/g; Drug uptake [22]: 9.09 % ID/g; Drug uptake [23]: 0.9 %ID; Drug uptake [24]: 13.16 % ID/g; Drug uptake [25]: 18%; Drug uptake [26]: 8.2 % ID/g; Drug uptake [27]: -64%; Drug uptake [28]: 8.54 % ID/g; Drug uptake [29]: 9.55 % ID/g; Drug uptake [30]: 16.2 % ID/g; Drug uptake [31]: 0.8 % ID/g; Drug uptake [32]: 5%; Kp at 2 h [33]: 7.5; Drug uptake [34]: 8.46 % ID/g; Drug uptake [35]: 352%; Drug uptake [36]: 6.13 % ID/g; Kp at 2 min [37]: 4.7; Drug uptake [38]: 10.74 % ID/g; Drug uptake [39]: 8.07 % ID/g |

Source: ChEMBL document CHEMBL2346503, “Synthesis and evaluation of novel (18)F-labeled spirocyclic piperidine derivatives as σ1 receptor ligands for positron emission tomography imaging” (J Med Chem, 2013)
